From PubChem
A selection: hits, their analogues and other compounds. The true share with any hit is near 3%.
SENP8 block-1 = SENP8 protease inhibitors, primary screen, biochemical, luminescence | Sentrin-specific protease 8 (Homo sapiens), Q96LD8 | inhibition, % at 10 µM | 330,000 tested, 1.2% active | purified SENP8, Z-RLRGG-aminoluciferin cleavage; in the data active = inhibition above about 50%
Target sequence (Q96LD8 whole entry, looked up): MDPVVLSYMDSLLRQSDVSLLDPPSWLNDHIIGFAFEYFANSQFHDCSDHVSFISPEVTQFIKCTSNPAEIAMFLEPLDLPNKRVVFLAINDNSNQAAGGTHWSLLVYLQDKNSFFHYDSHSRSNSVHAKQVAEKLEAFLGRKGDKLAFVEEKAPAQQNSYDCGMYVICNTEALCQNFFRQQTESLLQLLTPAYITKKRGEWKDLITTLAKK
SENP8 block-2 = human SENP8 protease inhibitors, primary screen, biochemical, fluorescence, Nedd8 protein substrate, uHTS; recombinant SENP8; 360,000 tested, 0.64% active; inhibition, % at 20 µM; in the data active = inhibition mostly above about 40%, no sharp cut-off; inactive = mostly below about 27%
Apaf1 inhib = inhibitors of human Apaf-1 apoptosome, primary screen, biochemical, DEVD-Rh110 fluorescence, uHTS; inhibition, % at 20 µM; AID 489030, 2010; 330,000 tested, 0.71% active; reconstituted apoptosome caspase-3 activity; active = inhibition of at least 40% at 20 µM;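 note: plate controls were DMSO wells for no effect and DEVD-CHO caspase inhibitor wells for full effect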
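Material: reconstituted apoptosome with Apaf-1, cytochrome c, caspase-9, procaspase-3, dATP; medium: pH 7.5 Hepes buffer with CHAPS, BSA, DTT; also added: cytochrome c and DEVD-Rh110 substrate; timing: 30 min plus 50 min, RT; signal: Rh110 fluorescence intensity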
UBC13 polyUb = UBC13 polyubiquitin chain formation inhibitors, primary screen, biochemical, TR-FRET, uHTS; Ubiquitin-conjugating enzyme E2 N (Homo sapiens), P61088; inhibition, % at 20 µM; AID 485273, 2010; 330,000 tested, 0.47% active; in the data active = inhibition above about 45%, passing the limit was not always enough
Target sequence (P61088 whole entry, looked up): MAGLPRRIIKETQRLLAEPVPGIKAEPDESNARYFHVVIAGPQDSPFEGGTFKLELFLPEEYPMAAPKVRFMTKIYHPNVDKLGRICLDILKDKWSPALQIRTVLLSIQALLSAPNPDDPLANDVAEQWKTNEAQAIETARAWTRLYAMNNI
SENP6 inh = SENP6 protease inhibitors, primary screen, biochemical, luminescence, uHTS; Sentrin-specific protease 6 (Homo sapiens), Q9GZR1; Recombinant SENP6 catalytic domain, aminoluciferin luminescence; inhibition, % at 10 µM; 330,000 tested, 1.8% active; AID 2599, 2010;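 active = inhibition above about 50% at the single tested dose, limit read from the data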;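 note: plate controls were DMSO wells with enzyme for no effect and DMSO wells lacking enzyme for full effect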
SENP7 block = SENP7 protease inhibitors, primary screen, biochemical, luminescence, uHTS; recombinant SENP7, Z-RLRGG-aminoluciferin luminescence, 40 min; 330,000 tested, 1.5% active; inhibition, % at 5 µM; AID 434973, 2010; Sentrin-specific protease 7 (Homo sapiens), Q9BQF6;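 active = inhibition above about 50% at the single test dose, limit read from the data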;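 note: plate controls were DMSO with enzyme for no effect and no enzyme buffer wells for full effect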
SENP8 confirm = SENP8 protease inhibitors, retest, confirmation, biochemical, luminescence, single concentration | shares compounds with SENP7 block | Recombinant SENP8, Z-RLRGG-aminoluciferin luminescence, 60 min | inhibition, % at 12.5 µM | 6,200 tested, 40% active | AID 488912, 2010;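 active = mean inhibition across replicates above about 50%, limit read from the data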
SENP6 conf = SENP6 protease inhibitors, confirmation, biochemical, luminescence, single concentration; 6,200 tested, 58% active; recombinant SENP6, Z-RLRGG-aminoluciferin luminescence; inhibition, % at 12.5 µM; shares compounds with SENP7 block
SENP7 conf = SENP7 protease inhibitors, retest, confirmation, biochemical, luminescence, single concentration. shares compounds with SENP7 block. recombinant SENP7, Z-RLRGG-aminoluciferin luminescence, 40 min. inhibition, % at 12.5 µM. 6,200 tested, 69% active
Casp3 select = caspase-3 protease inhibitors, confirmation, selectivity assay for SENP inhibitor project, biochemical, single concentration; shares compounds with SENP7 block; purified caspase-3, Z-DEVD-aminoluciferin luminescence, 60 min; inhibition, % at 12.5 µM; 6,200 tested, 60% active; AID 488918, 2010;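 active = mean inhibition above about 50%, limit read from the data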;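 note: plate controls were enzyme with DMSO for no effect and wells without caspase-3 for full effect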
Target sequence (P42574 28-227 limits assumed): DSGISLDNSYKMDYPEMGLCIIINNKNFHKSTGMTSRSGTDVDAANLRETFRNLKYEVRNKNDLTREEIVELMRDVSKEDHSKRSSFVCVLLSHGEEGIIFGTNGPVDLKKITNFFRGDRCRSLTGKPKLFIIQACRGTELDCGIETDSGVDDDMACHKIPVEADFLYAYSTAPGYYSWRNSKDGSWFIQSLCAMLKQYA
SENP luc ctr = luminescence interference (SENP counter-screen); shares compounds with SENP7 block; Pre-incubated SENP8/Z-RLRGG-aminoluciferin, luciferase luminescence interference; inhibition, % at 12.5 µM; 6,200 tested, 39% active;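 active = mean inhibition above about 50% when retested at one dose, limit read from the data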;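 note: plate controls were DMSO wells with completed reaction for no effect and substrate without enzyme for full effect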
* = called active by the depositor; i = inactive; nt = not tested or not shown.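 Rule for the calls, unless noted: active = mean inhibition above about 50% in the one-dose retest (limit read from the data); inactive = the rest.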

SMILES	SENP8 block-1	SENP8 block-2	Apaf1 inhib	UBC13 polyUb	SENP6 inh	SENP7 block	SENP8 confirm	SENP6 conf	SENP7 conf	Casp3 select	SENP luc ctr
O=S1(=O)C[C@@H](N2CCN(c3ccccn3)CC2)[C@H](COCc2ccccc2)N1	nt	9	nt	nt	nt	nt	nt	nt	nt	nt	nt
O=C(Nc1ccc(S(=O)(=O)N2CCOCC2)cc1)c1ccc2c(c1)OCO2	-2	14	-21	-4	4	4	nt	nt	nt	nt	nt
COc1ccc(NC(=O)Nc2ccc(F)cc2F)cc1	59*	6	4	-3	74*	80*	58*	71*	93*	80*	26
O=C(Nc1ccc2c(c1)OCCO2)c1ccccc1	61*	5	5	0	68*	79*	4	61*	90*	87*	68*
COc1cccc(NC(=O)COC(=O)c2c(C)nn(-c3ccccc3)c2C)c1	65*	10	10	2	76*	74*	71*	67*	90*	70*	75*
Cc1csc(SCc2nnc(-c3ccccc3Br)o2)n1	-12	2	-8	1	-15	-8	nt	nt	nt	nt	nt
CCN(CC)C(=O)c1cc2c(=O)c3cc(Cl)ccc3oc2nc1C	-6	-51	-5	-4	-1	-3	nt	nt	nt	nt	nt
CN(C)CCNC(=O)c1cccc(-c2cnc3c(NC=O)cc(/C=C/c4ccccc4)cn23)c1	nt	-499	nt	nt	nt	nt	nt	nt	nt	nt	nt
Cc1cccc(N2CCN(C(C(=O)NCc3ccccc3)c3ccc(C(F)(F)F)cc3)CC2)c1C (stereo not given)	nt	-4	nt	nt	nt	nt	nt	nt	nt	nt	nt
CCOC(=O)Oc1ccc(C(=O)OCCCN(C)C)cc1OC	-8	18	12	-4	-20	-7	nt	nt	nt	nt	nt
Cc1ccc2nc(-c3ccccc3N)[nH]c2c1	90*	-437	8	9	93*	95*	32	96*	102*	91*	90*
O=C(Nc1ccccc1C(=O)O)c1cccc(F)c1	51*	24	2	7	75*	38	75*	70*	92*	87*	75*
Cc1c(N=Cc2c(O)n(C)c(=O)c3ccccc23)c(=O)n(-c2ccccc2)n1C	10	-48	26	-14	52*	41	-19	-9	-1	0	-5
COc1ccc(C(=O)Nc2nccs2)cc1	14	22	-7	3	52*	33	30	26	63*	64*	46
CC(=O)c1ccc(-c2nc3ccccc3n2C)o1	18	-402	-1	30	49	31	nt	nt	nt	nt	nt
CN(c1ccc(C(=O)Nc2ccc3c(c2)OCO3)cc1)S(C)(=O)=O	55*	29	3	6	82*	79*	42	42	74*	73*	48
CCN(CC)CCNc1ccc(CO)c2sc3ccccc3c(=O)c12	8	15	7	-143	15	6	nt	nt	nt	nt	nt
C/C(=N/NC(=O)c1cccs1)c1cccs1	15	-12	-11	-9	33	62*	25	25	70*	63*	32
Cc1cc(Br)cn2c(Cc3ccsc3)c(-c3cccc(Br)c3)nc12	nt	3	nt	nt	nt	nt	nt	nt	nt	nt	nt
Cc1c(Br)cccc1NC(=O)C1(C)CCN1Cc1ccccc1OC(F)F (stereo not given)	nt	3	nt	nt	nt	nt	nt	nt	nt	nt	nt
O=C(/C=C/c1ccco1)Nc1scc(-c2ccccc2)c1C(=O)O	97*	-4	-13	-3	98*	95*	98*	99*	102*	98*	97*
Cc1ccsc1C(=O)OCc1nnc(-c2ccccc2)o1	52*	12	-3	18	59*	59*	57*	55*	76*	56*	50*
O=c1/c(=C\c2ccc3c(c2)OCO3)sc2n1CCCN=2	55*	-45	-9	-4	78*	69*	1	28	61*	46	46
C#CCOCCOCCOCCNc1nc(N2CCN(C(=O)[C@H]([C@@H](C)CC)n3cc(CCCCN)nn3)CC2)nc(N2CCN(C(=O)[C@H](C)n3cc(CCCN=C(N)N)nn3)CC2)n1	-1	14	14	30	-9	2	nt	nt	nt	nt	nt
Cc1ccc(C(=O)Nc2ncc([N+](=O)[O-])s2)cc1	nt	20	nt	nt	nt	nt	nt	nt	nt	nt	nt
SMILES	SENP8 block-1	SENP8 block-2	Apaf1 inhib	UBC13 polyUb	SENP6 inh	SENP7 block	SENP8 confirm	SENP6 conf	SENP7 conf	Casp3 select	SENP luc ctr
O=C1/C(=C/c2cccc([N+](=O)[O-])c2)Oc2cc(O)ccc21	54*	-14	3	-22	67*	45	4	8	20	8	34
CC1CCC/C(=N/Nc2nc3ccccc3s2)C1 (stereo not given)	56*	-167	15	15	43	54*	2	68*	88*	49	52*
c1ccc(C2=NNC(=NC3CC3)SC2)cc1	94*	10	1	-8	93*	93*	96*	97*	102*	98*	95*
COc1ccc(/C=N/Nc2ncccc2[N+](=O)[O-])c(OC)c1	97*	30	10	-228	100*	99*	99*	100*	104*	99*	19
CC1(C(=O)NS(=O)(=O)C2CC2)CCCN(C(=O)c2c(F)cccc2F)C1 (stereo not given)	nt	13	nt	nt	nt	nt	nt	nt	nt	nt	nt
C[C@H](NC(=O)[C@@H]1CCCN1C(=O)[C@@H]1CCCN1C(=O)c1cccc(Cl)c1)c1ccccc1	nt	9	nt	nt	nt	nt	nt	nt	nt	nt	nt
CCN1C(=O)[C@H]2[C@@H](c3ccc(C)cc3)N[C@]3(CCCN(Cc4ccco4)C3=O)[C@H]2C1=O	nt	4	nt	nt	nt	nt	nt	nt	nt	nt	nt
COc1cccc(/C=N/NC(=O)c2ccoc2C)c1	82*	12	-11	2	91*	88*	89*	87*	98*	95*	86*
O=C(Nc1ccc(C(F)(F)F)cc1)c1ccccc1	20	17	9	1	40	63*	-4	16	42	32	4
